Bioassay records from PubChem.
CRFR2-BP antag – antagonists of CRF-BP/CRF-R2 complex, primary screen, cell-based, HEK293, calcium dye fluorescence, uHTS; CRF-induced calcium fluorescence; inhibition, % at 11.8 µM; 350,000 tested, 0.59% active; AID 588475, 2011;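 active = inhibition of the ligand-induced calcium signal above about 50% at the single tested concentration, limit read from the data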
DDE Tn6 FP inh – inhibitors of Tn6 peptide binding to fibrin DD(E), primary screen, biochemical, fluorescence polarization, human fibrin, Tn6 probe; Fibrin DD(E) TRITC-Tn6 fluorescence polarization displacement; inhibition, % at 8.3 µM; 370,000 tested, 0.21% active; AID 720509, 2013;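 active = inhibition above a per-campaign cutoff: mean of compounds within control limits plus 3 SD, cut at about 15% in these data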
Tn7 DDE FP – inhibitors of Tn7 peptide binding to fibrin DD(E), primary screen, biochemical, fluorescence polarization, human fibrin, Tn7 probe; Fibrinogen beta chain (Homo sapiens), P02675; FP displacement of FITC-Tn7 peptide from fibrin DD(E); 0% = median of compound wells per plate; inhibition, % at 8.3 µM; 370,000 tested, 0.13% active; AID 720508, 2013;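 active = inhibition above the mean of compounds falling within the control limits plus 3 SD of them, cut at about 14% in these data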
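assay system = human clot-derived fibrin DD(E) complex | quantity = Fibrin-DD(E) at 2 µM final | timing = 10 min preincubation, 3 h with tracer, room temperature | signal = fluorescence polarization | measure = percent inhibition | benchmarks = high control wells with 10 µM unlabelled Aha-Tn7 peptide (full inhibition) | replicates = singlicate testing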
NRP1-CendR mod – modulators of CendR peptide binding to NRP-1, primary screen, biochemical, fluorescence polarization, uHTS; FAM-RPARPAR peptide binding to NRP-1; inhibition, % at 25 µM; 360,000 tested, 0.85% active; AID 602438, 2012;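 active = inhibition or corrected inhibition above about 18%, plus a signal ratio from 0.5 to 1.5, limit read from the data, passing the limit was not always enough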
Target sequence (O14786 whole entry, looked up): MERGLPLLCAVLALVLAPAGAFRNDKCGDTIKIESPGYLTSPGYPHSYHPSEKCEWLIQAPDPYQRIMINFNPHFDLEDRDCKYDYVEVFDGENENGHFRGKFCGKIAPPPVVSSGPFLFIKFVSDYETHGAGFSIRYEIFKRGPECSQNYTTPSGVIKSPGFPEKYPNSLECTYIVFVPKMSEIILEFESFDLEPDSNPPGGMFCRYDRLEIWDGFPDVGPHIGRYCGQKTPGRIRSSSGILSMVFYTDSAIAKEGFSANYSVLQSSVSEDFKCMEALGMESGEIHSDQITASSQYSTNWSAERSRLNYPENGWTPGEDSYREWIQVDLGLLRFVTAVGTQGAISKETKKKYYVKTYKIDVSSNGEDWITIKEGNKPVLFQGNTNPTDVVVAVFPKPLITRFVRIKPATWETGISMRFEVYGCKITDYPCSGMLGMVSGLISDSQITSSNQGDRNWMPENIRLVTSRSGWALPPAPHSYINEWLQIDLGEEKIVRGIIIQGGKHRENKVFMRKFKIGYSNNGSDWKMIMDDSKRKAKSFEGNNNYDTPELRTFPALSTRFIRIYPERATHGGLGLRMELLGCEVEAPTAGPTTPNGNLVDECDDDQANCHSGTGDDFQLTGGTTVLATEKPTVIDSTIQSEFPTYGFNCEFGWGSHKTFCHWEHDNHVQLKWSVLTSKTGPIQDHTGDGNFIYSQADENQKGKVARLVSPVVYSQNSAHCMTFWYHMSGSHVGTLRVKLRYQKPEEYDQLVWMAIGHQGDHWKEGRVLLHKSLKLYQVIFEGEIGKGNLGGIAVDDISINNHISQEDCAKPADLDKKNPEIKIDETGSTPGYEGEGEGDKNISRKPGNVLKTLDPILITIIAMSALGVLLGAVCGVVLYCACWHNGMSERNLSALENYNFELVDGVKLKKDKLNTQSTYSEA
CRFBP-R2 agonist – agonists of CRF-BP/CRF-R2 complex, primary screen, cell-based, HEK293, calcium dye fluorescence, uHTS; CRF-binding protein / CRF receptor 2 complex (human); calcium dye fluorescence (FLIPR); percent of saturating CRF peptide response; activation, % at 13.2 µM; 350,000 tested, 0.46% active; AID 588473, 2011;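 active = activation of at least 50%, plus an integration ratio under a set limit after plate pattern correction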
proKLK7 act – proKLK7 zymogen activators, primary screen, biochemical, fluorescence intensity; Kallikrein-7 (Homo sapiens), P49862; purified proKLK7, EDANS-DABCYL substrate fluorescence; 100% is mature enzyme control, 0% vehicle; activation, % at 7 µM; 370,000 tested, 0.9% active; AID 652039, 2013;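 active = activation above the mean of all tested compounds plus 3 SD, computed per campaign excluding outliers beyond control limits, cut at about 13% in these data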
Hits are given with their value; – = inactive; · = no result given. Only some compounds are listed: those with a hit (about 2.9% of all), similar ones and a draw of the others.

SMILES | CRFR2-BP antag | DDE Tn6 FP inh | Tn7 DDE FP | NRP1-CendR mod | CRFBP-R2 agonist | proKLK7 act
Oc1ccccc1C=NN=Cc1c(O)ccc2ccccc12 | – | – | – | – | 144 | –
COC(CNC(=O)[C@H](Cc1ccccc1)NCC(=O)NC1CCCCC1)OC | · | – | – | · | · | ·
COC(=O)CCCC1=CC2=CC(=O)C(C)(OC(=O)c3cccs3)C(=O)C2=CN1Cc1ccco1 (stereo not drawn) | – | – | – | – | – | –
CCCCC[C@@H]1C=C(C(=O)O)[C@H](c2cccc(C)c2)N1S(=O)(=O)c1ccc(C)cc1 | 60 | – | – | – | – | –
CSc1nc2ccccc2c(=O)n1C1CCOC(C)(C)C1 (stereo not drawn) | – | – | – | 28 | – | –
COc1ccc(CCNC(=O)c2cc3c(=O)n4ccccc4nc3n(CCCN3CCOCC3)c2=N)cc1 | – | – | – | – | – | –
COc1cc(OC)cc(C(=O)N/N=C/c2ccc(OC)c(COc3ccc(F)cc3)c2)c1 | – | – | – | – | 62 | –
Cc1ccc(OCC(=O)N2CCN(S(=O)(=O)c3ccc(Cl)cc3)CC2)c([N+](=O)[O-])n1 | – | – | – | – | – | –
CC(C)N=C(NC#N)SCc1ccccc1 | – | – | – | – | – | –
COc1ccc(C(=O)OCC(=O)N2CCCCC2)cc1[N+](=O)[O-] | – | – | – | – | – | –
O=C(N[C@H](C(=O)N1CCC[C@H]1C(=O)NC1CCCC1)C1CCCCC1)c1ccc(Cl)c(Cl)c1 | · | – | – | · | · | –
O=C(Cc1ccc(-n2cccc2)cc1)N1CCN(c2ccccc2F)CC1 | 53 | – | – | – | – | –
CC[C@@H](CCCCCCCn1ccc2ccccc21)CCC(=O)N(c1ccccc1)c1ccccc1 | · | – | – | · | · | –
O=C(c1ccccn1)N1CCN(S(=O)(=O)c2ccccc2)CC1 | – | – | – | 24 | – | –
Cn1c(SCC(=O)c2ccc3c(c2)OCCO3)nnc1C(F)(F)F | 111.1 | – | – | – | – | –
CCOC(=O)c1cnc(-n2nc(C)cc2C)nc1Nc1ccc(OC)cc1 | – | – | – | 30 | – | –
C=CCc1cccc2cc(C(=O)Nc3ccc(S(=O)(=O)Nc4nnc(CC)s4)cc3)c(=O)oc12 | 61 | – | – | – | – | –
O=C(NCCC1=CCCCC1)C1CC(=O)N(C2CCCCCC2)C1 (stereo not drawn) | – | – | – | 21.3 | – | –
C[C@H]1CN([C@@H](C)CO)C(=O)CCCn2cc(nn2)CO[C@@H]1CN(C)C(=O)Nc1ccc(N2CCN(C)CC2)cc1 | – | – | – | 21 | – | –
COC(=O)c1ccc(C2C(C(=O)c3cc4ccccc4o3)=C(O)C(=O)N2CCCN(C)C)cc1 (stereo not drawn) | 114 | – | – | – | – | –
CC(C)(C)c1ccc(S(=O)(=O)N2CCCC(C(=O)NCc3cccs3)C2)cc1 (stereo not drawn) | · | – | – | · | · | –
CC(C)C[C@H]1COc2cccc(F)c2S(=O)(=O)N1Cc1cn(CCC2OCCO2)nn1 | · | – | – | · | · | –
Cc1cc(C)cc(C(=O)OCCN(C)C2CN(Cc3cn(Cc4ccccc4F)nn3)S(=O)(=O)C2)c1 (stereo not drawn) | · | – | – | · | · | –
O=c1nc(N/N=C/C=C/c2ccccc2)cn[nH]1 | 98.2 | – | – | – | – | –
CC1CCN(c2nc(-c3cccnc3)nc3scc(-c4ccccc4)c23)CC1 | – | – | – | – | – | –
SMILES | CRFR2-BP antag | DDE Tn6 FP inh | Tn7 DDE FP | NRP1-CendR mod | CRFBP-R2 agonist | proKLK7 act
O=C(Nc1ccccc1)c1nc[nH]c1C(=O)N1CCc2ccccc2C1 | – | – | – | – | – | –
CC1C/C(=C/c2ccncc2)C(=O)/C(=C/c2ccncc2)C1 (stereo not drawn) | – | – | – | – | – | –
O=C(Oc1ccc2c(=O)c(Oc3ccc4ccccc4c3)coc2c1)c1cccnc1 | – | – | – | – | – | –
O=C(O)c1ccc(CSc2nnc(COc3ccccc3)o2)cc1 | – | – | – | 22 | – | –
O=c1ccn(Cc2ccccc2)c2ccccc12 | – | – | – | 29.8 | – | –
C#CCOCCOCCOCCNc1nc(N2CCN(C(=O)CCCCCCCCCCNC(=O)Cn3cc(CCCCCN)nn3)CC2)nc(N2CCN(C(=O)CCCCCCCCCCNC(=O)[C@H]([C@@H](C)CC)n3cc(CCCCCN)nn3)CC2)n1 | – | · | · | – | 89.2 | ·
Cc1nn(CC(=O)NC2(C#N)CCCCC2)c(C)c1[N+](=O)[O-] | – | – | – | – | – | –
Cc1cccc(C)c1OCc1nnc(SCC(=O)Nc2nccs2)o1 | – | – | – | – | – | –
CC(=O)c1cn(Cc2ccccc2)c(=O)n(Cc2ccc(F)cc2)c1=O | – | – | – | – | – | –
O=C(COC(=O)CCc1ccc(S(=O)(=O)N2CCOCC2)cc1)Nc1ccccc1OC(F)F | 105 | – | – | – | – | –
Cc1ccc(S(=O)(=O)CCC(=O)Nc2cc(Cl)ccc2-n2cncn2)cc1 | 50.3 | – | – | – | – | –
Cc1noc(C)c1C(=O)OCC(=O)NCc1ccccc1 | – | – | – | 23.6 | – | –
O=C(/C=C/c1ccc(N2CCC(c3ccccc3)=N2)cc1)c1ccccc1 | – | – | – | · | 311.4 | –
Cc1ccc(NC(=O)COC(=O)CN2C(=O)NC3(CCCC3)C2=O)cc1S(=O)(=O)N(C)C | 61 | – | – | – | – | –
CCCCCc1c(C)nc(SCC(=O)O)[nH]c1=O | – | – | – | – | – | –
C[C@@H]1ON(C)[C@H]2C[C@H]3c4[nH]c5cccc(-c6ccccc6F)c5c4CCN3C(=O)[C@@H]12 | · | – | – | · | · | –
COC(=O)C1CN(CCc2ccccc2)CCS(=O)(=O)N1Cc1ccc(C(F)(F)F)cc1 (stereo not drawn) | · | – | – | · | · | –
N#CCC[C@H]1CC[C@]2(CCCN(Cc3ccc(Br)cc3)C2)O1 | · | – | – | · | · | –
COc1ccc(-c2c(-c3ccccc3OC)oc3ccccc23)cn1 | – | – | – | 27 | – | –
COc1cccc(C(=O)NC2CCN(CC(=O)NCc3ccccc3F)CC2)c1 | – | – | – | – | – | –
Cc1c(NC(=O)c2cc(-c3ccc(F)cc3)nc3ccccc23)c(=O)n(-c2ccccc2)n1C | – | – | – | – | – | –
